The values that follow come from ChEMBL document CHEMBL1150355, “Design and evaluation of a novel series of 2,3-oxidosqualene cyclase inhibitors with low systemic exposure, relationship between pharmacokinetic properties and ocular toxicity” (Bioorg Med Chem, 2008).

What is called CLint scaled is a measure of how fast metabolising enzymes remove a compound, apart from limits set by blood flow. A word on the IC50: it is the point on the concentration scale where inhibition reaches its midpoint. By inhibition in vivo is commonly meant how much of the control response was suppressed. A word on the AUC(0-t): it is exposure summed from dosing to a finite time, without extrapolation to infinity. A lower AUC(0-t) goes with low exposure. What is called EC50 is the concentration needed to bring the measured effect to its halfway point. Read a low EC50 as higher potency in that assay.

For data set [1], the target named is T1, Lanosterol synthase (Homo sapiens) (UniProt P48449).
T1 sequence (whole entry): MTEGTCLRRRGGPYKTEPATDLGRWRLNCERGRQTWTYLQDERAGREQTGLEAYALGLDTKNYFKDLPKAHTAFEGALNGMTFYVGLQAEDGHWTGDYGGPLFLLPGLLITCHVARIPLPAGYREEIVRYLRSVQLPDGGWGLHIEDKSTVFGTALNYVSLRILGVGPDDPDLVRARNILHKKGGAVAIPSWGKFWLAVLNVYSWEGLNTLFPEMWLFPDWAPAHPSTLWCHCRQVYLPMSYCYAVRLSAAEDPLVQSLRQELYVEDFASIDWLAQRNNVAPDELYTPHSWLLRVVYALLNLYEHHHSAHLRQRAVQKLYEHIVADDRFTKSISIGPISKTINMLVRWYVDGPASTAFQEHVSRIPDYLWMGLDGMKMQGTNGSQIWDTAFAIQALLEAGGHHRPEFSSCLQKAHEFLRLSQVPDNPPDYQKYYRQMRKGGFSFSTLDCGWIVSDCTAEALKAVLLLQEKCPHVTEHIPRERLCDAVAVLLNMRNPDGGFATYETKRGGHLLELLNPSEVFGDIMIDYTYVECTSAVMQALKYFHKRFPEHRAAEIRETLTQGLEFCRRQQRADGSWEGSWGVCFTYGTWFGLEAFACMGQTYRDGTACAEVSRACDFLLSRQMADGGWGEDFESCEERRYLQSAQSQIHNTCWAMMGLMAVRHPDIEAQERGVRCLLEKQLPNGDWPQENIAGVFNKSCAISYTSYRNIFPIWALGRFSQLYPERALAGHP
The data set is described as follows: Inhibition of 2,3-oxidosqualene-lanosterol cyclase at 200 nM. The essentials: (§1)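 HepG2 cells were incubated 24 h with compound in BME with 10% fetal calf serum, then labelled with [14C]mevalonate (7.4 kBq). Lipids were extracted with heptane/isopropanol and separated by TLC. [14C]cholesterol, MES and DES were identified against standards and quantified by phosphorimaging, scoring cholesterol synthesis inhibition together with MES/DES formation.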

Data set [2] in a line: Metabolic stability in rat liver microsomes assessed as intrinsic clearance […]. In kind it is ADME, Microsome. (In general: Microsomes from liver hold many membrane-bound enzymes, among them those of drug oxidation.)
Data set [3] deals with Rattus norvegicus. Put plainly: Induction of neosynthetized 2,3 mono-epoxysqualene synthesis in OFA rat liver at 2 mg/kg, po after 3 hrs relative to BIBB 515. In kind it is functional. The method, boiled down: (§2)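 Male OFA rats dosed orally at 2 mg/kg. Sterol synthesis was labelled by ip [14C]mevalonate (370 kBq) for the final hour, giving 3 h or 8 h total exposure. Lens and liver lipids were extracted with isopropanol, separated by TLC, and cholesterol and MES radioactivity quantified by phosphorimaging. Cholesterol inhibition is relative to vehicle-treated rats, and MES as % of BIBB 515-treated rats (100%).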

The target of the next data set is T2, Lanosterol synthase (Homo sapiens, UniProt P48449).
T2 sequence (P48449 whole entry): T1 sequence (whole entry)
The data set is described as follows: Inhibition of 2,3-oxidosqualene-lanosterol cyclase. The method, boiled down: as §1

Data set [4] has as its system Rattus norvegicus. Put plainly: Inhibition of neosynthetized cholesterol synthesis in OFA rat liver at 2 mg/kg, po after 3 hrs. It counts as functional. The method, boiled down:
as §2

Data set [5] is described as follows: Biodistribution in OFA rat liver at 1 mg/kg, iv after 2 hrs. The note with it: read-out: Drug uptake. In kind it is ADME, organism-based. The arrangement: dose 1 mg/kg, route intravenous. The method, boiled down:
(§3)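 OFA rats (n = 10) dosed 1 mg/kg by iv bolus via penis vein in 10% DMA/90% PEG200. Plasma and tissue homogenates in borate buffer 0.1 M pH 11.5 were extracted with ethyl ether and analysed by LC. Plasma AUC was computed over 0–6 h.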

Data set [6] has as its system Rattus norvegicus. The data set is described as follows: Induction of neosynthetized 2,3 mono-epoxysqualene synthesis in OFA rat lens at 2 mg/kg, po after 3 hrs relative to BIBB 515. It counts as functional, Lens of camera-type eye. The method, boiled down: as §2
A short description of data set [7]: Biodistribution in OFA rat eyes at 1 mg/kg, iv after 2 hrs. In kind it is ADME, organism-based. The arrangement: dose 1 mg/kg, route intravenous. The note with it: eye, read-out: Drug uptake. The method, boiled down: as §3
Data set [8] relates to Rattus norvegicus. The data set is described as follows: Induction of neosynthetized 2,3 mono-epoxysqualene synthesis in OFA rat liver at 2 mg/kg, po after 8 hrs relative to BIBB 515. It counts as functional. The essentials:
as §2

The nature of data set [9]: Biodistribution in OFA rat liver at 1 mg/kg, iv after 6 hrs. In kind it is ADME, organism-based. The arrangement: dose 1 mg/kg, route intravenous. The following applies: read-out: Drug uptake. The method, boiled down:
as §3

Data set [10] relates to Rattus norvegicus. The data set is described as follows: Inhibition of neosynthetized cholesterol synthesis in OFA rat lens at 2 mg/kg, po after 3 hrs. In kind it is functional. The following applies: Lens of camera-type eye. The essentials: as §2
Data set [11] relates to Rattus norvegicus. Put plainly: Inhibition of neosynthetized cholesterol synthesis in OFA rat lens at 2 mg/kg, po after 8 hrs. The note with it: Lens of camera-type eye. It counts as functional. The essentials: as §2
Data set [12] is described as follows: AUC (0 to 6 hrs) in OFA rat at 1 mg/kg, iv. The arrangement: time < 6 hr, dose 1 mg/kg, route intravenous. The note with it: plasma. It counts as ADME, organism-based. The method, boiled down: as §3
Data set [13] is described as follows: Biodistribution in OFA rat eyes at 1 mg/kg, iv after 6 hrs. It counts as ADME, organism-based. Also noted: dose 1 mg/kg, route intravenous. The note with it: eye, read-out: Drug uptake. The essentials:
as §3

Data set [14] has as its system Rattus norvegicus. Put plainly: Inhibition of neosynthetized cholesterol synthesis in OFA rat liver at 2 mg/kg, po after 8 hrs. In kind it is functional. The method, boiled down:
as §2

Data set [15] concerns Rattus norvegicus. Put plainly: Induction of neosynthetized 2,3 mono-epoxysqualene synthesis in OFA rat lens at 2 mg/kg, po after 8 hrs relative to BIBB 515. In kind it is functional, Lens of camera-type eye. The essentials:
as §2

Active and inactive are the calls of the source. The rule behind the calls is not given here. A value given as a limit tells only on which side of the number the result lay.

For `Cc1nc(-c2ccc(CN3CCN(C(=O)c4ccc(Cl)cc4)CC3)cc2)no1`, in [1], the outcome was inactive.
For the molecule `O=C(c1ccc(Cl)cc1)N1CCN(Cc2ccc(-c3ccncc3)cc2)CC1`, the intrinsic metabolic clearance (CLint scaled) in data set [2] was determined as 6 mL/min/g. Also, the Activity with Rattus norvegicus [3] came to 55%. The midpoint of inhibition at Lanosterol synthase, the IC50, lay at 3 nM. In addition, in the data set on Rattus norvegicus [4], the inhibition in vivo at 2 mg/kg came out at 64%.
Taken in the same sequence, the figures for `CN(C)Cc1ccc(-c2ccc(CCNS(=O)(=O)c3ccc(C#N)cc3)cc2)cc1` were 9.9 mL/min/g, 6%, 28 nM and 47%.
With `Clc1ccc(CN2CCN(Cc3ccc(-c4ccncc4)cc3)CC2)cc1`, the half-maximal inhibitory concentration (IC50) at Lanosterol synthase amounted to 316 nM.
On the same count and under the same terms, under `COc1ccc(C(=O)N2CCN(Cc3ccc(-c4ccncc4)cc3)CC2)cc1` stands 2510 nM.
With `O=C(c1ccc(Cl)cc1)N1CCC(=Cc2ccc(C3=NCCO3)cc2)CC1`, the concentration at 2 h in [5] is 301 ng/g; in data set [7], below 10 ng/g. Also, the Activity with Rattus norvegicus [6], in the data set on Rattus norvegicus [8], with Rattus norvegicus [3] and in the data set with Rattus norvegicus [15] was 100% in each case. Also, the CLint scaled in data set [2] was found to be 2.3 mL/min/g. Further, the concentration at 6 h in data set [9] is 169 ng/g; in data set [13] it was below 10 ng/g. In addition, the inhibition in vivo at 2 mg/kg was 79% with Rattus norvegicus [10], 61% in the data set on Rattus norvegicus [11], 85% in the data set on Rattus norvegicus [4] and 40% in the data set with Rattus norvegicus [14]. This molecule also returned an AUC(0-t) at 6 h in data set [12] of 1030 ng·h/mL.
For the molecule `CN(C)Cc1cccc(-c2ccc(CCNS(=O)(=O)c3ccc(C#N)cc3)cc2)c1`, the outcome in data set [1] was inactive.
In the case of `CN(C)Cc1ccc(CN2CCN(C(=O)c3ccc(OC(F)(F)F)cc3)CC2)cc1`, the figures for the concentration at 2 h in [5] and in data set [7] were 2420 ng/g and 260 ng/g, respectively. Besides, the Activity was found to be 175% with Rattus norvegicus [6], 241% with Rattus norvegicus [8], 100% in the data set with Rattus norvegicus [3] and 51% with Rattus norvegicus [15]. In addition, the intrinsic clearance (CLint scaled) in data set [2] is 3.6 mL/min/g. For the same molecule, the concentration at 6 h in [9] was determined as 1320 ng/g; in data set [13] it was 194 ng/g. The inhibition in vivo at 2 mg/kg in the data set with Rattus norvegicus [10] came to 64%; in the data set with Rattus norvegicus [11], 66%; in the data set on Rattus norvegicus [4], 83%; with Rattus norvegicus [14] it was 69%. In addition, the AUC(0-t) at 6 h in [12] came to 362 ng·h/mL. For the same molecule, on Lanosterol synthase, the IC50 worked out at 20 nM.
Take `CN(C)Cc1ccc(CN2CCN(S(=O)(=O)c3ccc(Cl)cc3)CC2)cc1`: in data set [2], the CLint scaled came out at 2.5 mL/min/g. In addition, the Activity in the data set on Rattus norvegicus [3] is reported as 55%. On Lanosterol synthase, this molecule displayed a half-inhibitory concentration (IC50) of 32 nM. In the data set with Rattus norvegicus [4], testing at 2 mg/kg gave an inhibition in vivo of 74%.
On to `N#Cc1ccc(S(=O)(=O)NCCc2ccc(C(O)c3cccnc3)cc2)cc1` (racemic), for which the midpoint of the response on Lanosterol synthase, the EC50, lay at 100 nM.
